# Data: ChEMBL document CHEMBL1135725, “N-Aryl N'-hydroxyguanidines, a new class of NO-donors after selective oxidation by nitric oxide synthases: structure-activity relationship” (J Med Chem, 2002)
# B1: Nitric oxide synthase, inducible (Mus musculus), P29477 (protein)
# chain: MACPWKFLFKVKSYQSDLKEEKDINNNVKKTPCAVLSPTIQDDPKSHQNGSPQLLTGTAQNVPESLDKLHVTSTRPQYVRIKNWGSGEILHDTLHHKATSDFTCKSKSCLGSIMNPKSLTRGPRDKPTPLEELLPHAIEFINQYYGSFKEAKIEEHLARLEAVTKEIETTGTYQLTLDELIFATKMAWRNAPRCIGRIQWSNLQVFDARNCSTAQEMFQHICRHILYATNNGNIRSAITVFPQRSDGKHDFRLWNSQLIRYAGYQMPDGTIRGDAATLEFTQLCIDLGWKPRYGRFDVLPLVLQADGQDPEVFEIPPDLVLEVTMEHPKYEWFQELGLKWYALPAVANMLLEVGGLEFPACPFNGWYMGTEIGVRDFCDTQRYNILEEVGRRMGLETHTLASLWKDRAVTEINVAVLHSFQKQNVTIMDHHTASESFMKHMQNEYRARGGCPADWIWLVPPVSGSITPVFHQEMLNYVLSPFYYYQIEPWKTHIWQNEKLRPRRREIRFRVLVKVVFFASMLMRKVMASRVRATVLFATETGKSEALARDLATLFSYAFNTKVVCMDQYKASTLEEEQLLLVVTSTFGNGDCPSNGQTLKKSLFMLRELNHTFRYAVFGLGSSMYPQFCAFAHDIDQKLSHLGASQLAPTGEGDELSGQEDAFRSWAVQTFRAACETFDVRSKHHIQIPKRFTSNATWEPQQYRLIQSPEPLDLNRALSSIHAKNVFTMRLKSQQNLQSEKSSRTTLLVQLTFEGSRGPSYLPGEHLGIFPGNQTALVQGILERVVDCPTPHQTVCLEVLDESGSYWVKDKRLPPCSLSQALTYFLDITTPPTQLQLHKLARFATDETDRQRLEALCQPSEYNDWKFSNNPTFLEVLEEFPSLHVPAAFLLSQLPILKPRYYSISSSQDHTPSEVHLTVAVVTYRTRDGQGPLHHGVCSTWIRNLKPQDPVPCFVRSVSGFQLPEDPSQPCILIGPGTGIAPFRSFWQQRLHDSQHKGLKGGRMSLVFGCRHPEEDHLYQEEMQEMVRKRVLFQVHTGYSRLPGKPKVYVQDILQKQLANEVLSVLHGEQGHLYICGDVRMARDVATTLKKLVATKLNLSEEQVEDYFFQLKSQKRYHEDIFGAVFSYGAKKGSALEEPKATRL
# What was measured:
# Type in all cases: functional
# Settings in all cases: Mus musculus
# [1] = substrate: COc1ccc(NC(=N)NO)cc1; assay: (§1) Kinetic constant for NO formation during oxidation by NADPH and molecular Oxygen with NOS II
# Outline: (§2)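 Recombinant NOS II (E. coli-expressed, purified) assayed at 37 °C in 50 mM HEPES pH 7.4 with 1 mM NADPH, 100 μM BH4, 5 mM DTT, SOD and catalase (100 U/mL each), and 12-15 μM oxyhemoglobin. Substrate was varied from 5 μM to 2.5 mM. Enzyme level was set to keep oxyhemoglobin conversion below 30%. Kinetic constants come from the initial methemoglobin formation rate at 401 nm; three to four experiments.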
# [2] = substrate: Cc1ccc(NC(=N)NO)cc1; assay: as §1; outline: as §2
# [3] = substrate: N/C(=N/c1ccc(F)cc1)NO; assay: as §1; outline: as §2
# [4] = substrate: N/C(=N/c1ccc(O)cc1)NO; assay: as §1; outline: as §2
# [5] = substrate: N/C(=N/c1ccsc1)NO; assay: as §1; outline: as §2
# [6] = substrate: N=C(NO)Nc1ccccc1; assay: as §1; outline: as §2
protein,measurement,setting,value
B1,Km,[1],2600 µM
same,Km,[2],1100 µM
same,Km,[3],300 µM
same,Km,[4],425 µM
same,Km,[5],25 µM
same,Km,[6],270 µM
